Experimental data from PubChem BioAssay AID624204 (Sanford-Burnham Center for Chemical Genomics, 2012).
About 770 (0.21%) of roughly 360,000 compounds were called active. Many of the other results were omitted from the sample, so actives are more common in it than they were. Unmarked numbers belong to inactive results.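 How the source made its calls: active means inhibition at least 30% at 10 µM, raw YFP signal under a set limit, fluorescence ratio 0.5 to 1.5; inactive means the rest.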

biological target: Sentrin-specific protease 1 (Homo sapiens) (UniProt Q9P0U3); experiment: blockers of SENP1 SUMO protease activity – biochemical, FRET, uHTS, primary screen (AID 624204); details: recombinant SENP1 catalytic domain, CyPet-SUMO1-YPet FRET cleavage; at 10 µM; hits give high values;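 further: 0% = enzyme with DMSO and 100% = no enzyme wells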
Sequence (Q9P0U3 419-644 limits assumed): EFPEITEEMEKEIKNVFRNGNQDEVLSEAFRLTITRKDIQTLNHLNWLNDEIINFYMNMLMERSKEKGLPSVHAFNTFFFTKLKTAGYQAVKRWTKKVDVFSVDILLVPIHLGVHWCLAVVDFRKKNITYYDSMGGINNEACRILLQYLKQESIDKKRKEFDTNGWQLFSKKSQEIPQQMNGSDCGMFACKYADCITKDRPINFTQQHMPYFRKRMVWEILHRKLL
Method in brief: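 Test system: recombinant human SENP1 catalytic domain, His6-tagged / Medium: pH 8 Tris buffer with EDTA, NaCl, BME, BSA, NP40, catalase / Also added: SUMO1 FRET substrate flanked by Cypet and Ypet, 25 nM / Times: 50 min reaction at room temperature / Signal: FRET, CFP and YFP emission / Control set: no-enzyme low control and enzyme-plus-DMSO high control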

For `N/C(=N\OC(=O)N1c2ccccc2Sc2ccccc21)c1ccc(Br)cc1`, the inhibition was 45.8% (active).
For `O=C(COC(=O)Cn1cnc2ccccc21)Nc1cccc2c1C(=O)c1ccccc1C2=O`, the inhibition was 49.1% (active).
With `CCN(CC)S(=O)(=O)c1cc([N+](=O)[O-])ccc1N=Nc1c(O)n(C)c2ccccc12` the inhibition was 38.9% (active).
In the case of `CCCCCn1nnnc1-c1nc2cc3ccccc3cc2[nH]c1=O`, the inhibition is reported as 70.6% (active).
For `COc1cccc(/C=N/NC(=O)c2[nH]nc3c2CCc2ccccc2-3)c1O`, the inhibition was 48.9% (active).
With `CCOc1cc(/C=C2\SC(N3CCCC(C)C3)=NC2=O)ccc1O` (centres undefined) the inhibition was 58.5% (active).
For `CCOc1cc(/C=C2\SC(N3CCCCC3)=NC2=O)ccc1O`, the inhibition was 56.6% (active).
In the case of `Fc1cccc(Cc2c(-c3cccc(Cl)c3)nc3ccc(Br)cn23)c1`, the inhibition is reported as 45.8% (active).

First: N/C(=N\OC(=O)c1ccc2c(c1)OCO2)c1ccc(Br)cc1
Second: N/C(=N\OC(=O)CCc1ccccc1)c1ccc(Cl)cc1
The inhibition of the first is lower: 2.72% for the first, 4.15% for the second.

Compared with `Fc1ccc(CNCc2ccc(Br)cc2)cc1`, `COc1ccc(S(=O)(=O)N2CCOC2CNC(=O)C(=O)NCc2ccc(F)cc2)cc1` (centres undefined) is higher in inhibition: 0.319% for the first, 0.939% for the second.

First: CC(C)c1ccc(S(=O)(=O)N2CCC3(CC2)OCCO3)cc1
Second: O=S(=O)(c1ccc(F)cc1)N1CCN(C(=S)NC2CCCC2)CC1
The inhibition of the first is lower: -0.675% for the first, 2.06% for the second.

First: CC(C)=CCN1CCN(Cc2cc3ccccc3[nH]2)CC1CCO (centres undefined)
Second: O=C(c1cccs1)N(Cc1cc2ccccc2[nH]c1=O)CC1CCCO1 (centres undefined)
The inhibition of the first is lower: -16.2% for the first, 0.621% for the second.

First: O=C(OCC(=O)N1CCCCCC1)c1ccc(Br)c(S(=O)(=O)N2CCOCC2)c1
Second: Cc1ccc(S(=O)(=O)NC2CCCCCC2)cc1C(N)=O
The inhibition of the first is higher: 2.31% for the first, 1.4% for the second.

First: CCC1CCCCN1CCNC(=O)c1[nH]c(C)c(C(C)=O)c1C (centres undefined)
Second: CCOC(=O)N1CCC(O)(c2cc(C)c(C)cc2C)CC1
The inhibition of the first is lower: -5.33% for the first, 0.28% for the second.

First: CS(=O)(=O)Nc1ccccc1N=C(c1ccccc1)c1ccccc1
Second: O=C(Cn1cnc2ccccc21)Nc1ccccc1-c1ccccc1
The inhibition of the first is lower: 1.89% for the first, 2.05% for the second.

Going from `CCc1ccc(C(=O)NN=C2CCCCCC2)s1` to `CCN1C(=O)/C(=C2\SC(N3CCCCC3)=NC2=O)c2ccccc21`, the inhibition falls from 1.74% to 1.36%.

Going from `COc1ccc(-c2c(C#N)cnc(C)c2C)c(O)c1OC` to `COc1ccccc1-c1noc(CSc2nc(C)cc(=O)[nH]2)n1`, the inhibition falls from 0.472% to 0.334%.

Going from `COC(=O)CNC(=O)C(CCSC)NC(C)=O` (centres undefined) to `CC(C)OC(=O)CC(=O)CC(O)c1cccc([N+](=O)[O-])c1` (centres undefined), the inhibition falls from 2.78% to 1.31%.

First: CC(C)n1cnc2c(NCc3ccccc3)cc(OCC3CCN(C)CC3)cc21
Second: Cc1c(CN2CCC(n3nccc3NC(=O)CCc3ccccc3)CC2)cnn1C
The inhibition of the first is lower: -28.3% for the first, 2.13% for the second.

Compared with `COCC1CCN(C(=O)C2CCC(=O)N(Cc3cccc(C(F)(F)F)c3)C2)CC1` (centres undefined), `O=C(NC1CCCCC1)C1CC(=O)N(CCc2ccccc2)C1` (centres undefined) is lower in inhibition: 2.83% for the first, 1.46% for the second.

Going from `Cc1oc2c(F)c(F)c(F)c(F)c2c1S(=O)(=O)Nc1cccc(C(F)(F)F)c1` to `O=[N+]([O-])c1cc(S(=O)(=O)Nc2cccc(Cl)c2)ccc1N=Nc1c(O)[nH]c2ccccc12`, the inhibition rises from 0.0743% to 7.59%.

Going from `COc1ccc(S(=O)(=O)N(C)C[C@H]2OCc3cnnn3CCCC(=O)N([C@H](C)CO)C[C@H]2C)cc1` to `COc1ccc(S(=O)(=O)N2CCC(C(=O)NCCC(=O)NCCc3cccc(F)c3)CC2)cc1`, the inhibition rises from 0.96% to 1.66%.

First: O=C(COC(=O)Cn1cnc2ccccc2c1=O)NCC12CC3CC(CC(C3)C1)C2
Second: CCn1nc(C(=O)NNC(=O)C2CSC3(C)CCC(=O)N23)c2ccccc2c1=O (centres undefined)
The inhibition of the first is lower: -2.59% for the first, 1.35% for the second.

Compared with `CCN(CC)S(=O)(=O)c1ccc2c3c(cccc13)C(=O)S2`, `CN(C)CCN(Cc1ccccc1)S(=O)(=O)c1csc(C(N)=O)c1` is higher in inhibition: -5.16% for the first, 3.33% for the second.

First: CC(/C=C/C1(O)C(C)CC(=O)CC1(C)C)OC1OC(CO)C(O)C(O)C1O (centres undefined)
Second: CCOC(=O)/C(=N\Nc1cc(Cl)ccc1Cl)N1CCN(C)CC1
The inhibition of the first is lower: -6.63% for the first, 0.895% for the second.

First: O=C(CNC(=O)N1CC(=O)Nc2ccccc21)Nc1ccc(Br)cc1F
Second: COc1ccccc1-c1nnc(NC(=O)c2cccc(N3C(=O)CCC3=O)c2)o1
The inhibition of the first is lower: -5.9% for the first, 1.37% for the second.

Compared with `CCN(C(=O)CSc1nnc2ccccn12)C1CCS(=O)(=O)C1` (centres undefined), `CCCn1c(=O)c2ccccc2n2c(SCC(=O)/C(C#N)=C(\C)N)nnc12` is lower in inhibition: 0.95% for the first, -2.1% for the second.

Compared with `CCCCCn1nnnc1C1c2ccccc2C(=O)N1Cc1ccco1` (centres undefined), `CCCCn1nnnc1NCc1cc(OC)c(OC)c(OC)c1` is lower in inhibition: 2.03% for the first, 1.02% for the second.

First: CCCCn1c(-c2cccc(C)c2)nc2cc3[nH]c(=O)c(C(C)C)nc3cc21
Second: CCOc1cc(/C=C2\C(=N)N3N=C(C)SC3=NC2=O)ccc1OCCOc1ccccc1
The inhibition of the first is lower: -46.9% for the first, -3.15% for the second.

Going from `CC(=O)Nc1ccc(Sc2ccccc2C(=O)N2CCCC2)cn1` to `CC1CCN(C2=NC(=O)/C(=C/c3cn[nH]c3-c3ccccc3)S2)CC1`, the inhibition falls from 0.55% to -1.05%.

Going from `CCc1nc2ccc(C(=O)Nc3cc(-c4ccccc4)ccc3OC)cn2c1N(CC)CC(=O)N(C)C` to `COc1ccc(CC(=O)N[C@@H]2c3cc(OC)c(OC)cc3C[C@H]2OCc2ccccc2)cc1`, the inhibition rises from -1.8% to 2.95%.

Compared with `Cc1ccc(SC(=O)COc2ccc(C)c(C)c2)cc1`, `COc1ccc(Cl)cc1C=CC=NNC(=O)c1ccncc1` is lower in inhibition: 4.05% for the first, 2.79% for the second.

Compared with `Cc1cccc(N(C(=O)Cc2cccs2)C(C(=O)NCc2ccco2)c2ccncc2)c1` (centres undefined), `Clc1cccc(Cc2c(-c3cccc(Cl)c3)nc3ccc(Cl)cn23)c1` is higher in inhibition: -0.142% for the first, 18.5% for the second.

Molecule `Fc1cccc(Cc2c(-c3ccc(Cl)cc3)nc3ccc(Cl)cn23)c1` has an inhibition of 9.99%.
